Source: ChEMBL document CHEMBL1137566 (J Med Chem, 2007)
≈ marks a conversion by molar mass, not a printed value.

How the values were obtained:
Coagulation factor X [1] = target: Coagulation factor X (Homo sapiens, UniProt P00742); test: Binding affinity to human F10a
Prothrombin = Prothrombin (Homo sapiens, UniProt P00734); test: Inhibition of human thrombin
Trypsin = Trypsin (Homo sapiens, UniProt P07477+P07478+P35030); test: Inhibition of human trypsin; format: protein assay
[2] = Clearance in dog at 0.4 mg/kg, iv and 0.2 mg/kg, po; format: ADME, organism-based, Canis lupus familiaris; settings: in vivo
Procedure, shortened: (§1)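 Dog pharmacokinetics from cassette (N-in-one) dosing of compounds as TFA salts: 0.4 mg/kg iv and 0.2 mg/kg po, n = 2 animals.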

[3] = Volume of distribution at steady state in dog at 0.4 mg/kg, iv and 0.2 mg/kg, po; format: ADME, organism-based, Canis lupus familiaris; settings: in vivo, read-out: Vdss; procedure, shortened: as §1
[4] = Half life in dog at 0.2 mg/kg, po; format: ADME, organism-based, Canis lupus familiaris; design: dose 0.2 mg/kg, route oral; settings: in vivo; procedure, shortened: as §1
Oryctolagus cuniculus = species: Oryctolagus cuniculus; test: Inhibition of thrombus formation in rabbit arteriovenous shunt thrombosis model; format: functional, organism-based
[5] = Half life in human liver microsomes; format: ADME, Microsome
[6] = Protein binding in human serum by equilibrium dialysis; format: ADME, cell-free; settings: read-out: PB (converted)
[7] = (§2) Oral bioavailability in dog at 0.2 mg/kg, po; format: ADME, organism-based, Canis lupus familiaris; settings: in vivo; procedure, shortened: as §1
[8] = Apparent permeability across Caco-2 cells; format: ADME, cell-based; settings: human
[9] = Aqueos solubility in saline; format: ADME
Coagulation factor X [10] = target: T1, Coagulation factor X (Oryctolagus cuniculus, UniProt O19045); test: Binding affinity to rabbit F10a
T1 sequence (O19045 whole entry): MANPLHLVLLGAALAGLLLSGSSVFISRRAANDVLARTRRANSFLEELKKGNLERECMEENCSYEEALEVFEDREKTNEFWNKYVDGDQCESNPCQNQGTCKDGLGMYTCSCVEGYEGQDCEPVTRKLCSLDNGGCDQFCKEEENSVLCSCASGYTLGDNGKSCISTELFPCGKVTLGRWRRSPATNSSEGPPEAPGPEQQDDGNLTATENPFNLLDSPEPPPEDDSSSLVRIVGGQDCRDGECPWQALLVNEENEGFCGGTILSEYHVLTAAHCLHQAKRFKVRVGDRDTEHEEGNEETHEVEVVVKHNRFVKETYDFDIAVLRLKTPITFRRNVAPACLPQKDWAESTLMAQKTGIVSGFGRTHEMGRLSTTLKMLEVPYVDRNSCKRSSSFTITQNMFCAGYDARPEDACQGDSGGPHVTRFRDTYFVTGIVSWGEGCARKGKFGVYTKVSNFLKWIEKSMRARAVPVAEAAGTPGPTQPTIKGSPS

Canis familiaris = test: as §2; format: ADME, organism-based, Canis lupus familiaris; settings: in vivo; procedure, shortened: as §1

Chain of Coagulation factor X (Homo sapiens, UniProt P00742) (P00742 41-179 limits assumed): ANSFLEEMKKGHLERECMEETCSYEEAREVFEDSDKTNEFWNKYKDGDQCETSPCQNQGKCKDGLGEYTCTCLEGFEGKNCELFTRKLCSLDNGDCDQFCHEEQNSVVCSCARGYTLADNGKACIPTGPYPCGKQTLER
Chain of Coagulation factor X (Homo sapiens, UniProt P00742) (P00742 235-488 limits assumed): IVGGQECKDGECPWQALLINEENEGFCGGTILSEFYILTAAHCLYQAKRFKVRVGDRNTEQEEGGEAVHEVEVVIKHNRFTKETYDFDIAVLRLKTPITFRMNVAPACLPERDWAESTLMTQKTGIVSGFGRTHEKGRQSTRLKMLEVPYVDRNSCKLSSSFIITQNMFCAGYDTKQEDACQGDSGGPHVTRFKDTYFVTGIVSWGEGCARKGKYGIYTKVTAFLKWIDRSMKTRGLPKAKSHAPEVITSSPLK

Ki (Coagulation factor X [1])	Ki (Prothrombin)	Ki (Trypsin)	Vd [3]	half-life [4]	SMILES	clearance [2]	other results
0.48 nM	980 nM	> 3000 nM			COc1ccc(-n2nc(Cn3nccn3)c3c2C(=O)N(c2ccc(-c4ccccc4CN4CC[C@@H](O)C4)cc2)CC3)cc1		
0.63 nM	12000 nM	> 3000 nM			COc1ccc(-n2nc(-c3nnn[nH]3)c3c2C(=O)N(c2ccc(-c4ccccc4CN4CC[C@@H](O)C4)cc2)CC3)cc1		
0.5 nM	> 6300 nM				COc1ccc(-n2nc(C(F)(F)F)c3c2C(=O)N(c2ccc(N(C)C(C)=O)cc2)CC3)cc1		
0.33 nM	100 nM	> 3000 nM			COc1ccc(-n2nc(C#N)c3c2C(=O)N(c2ccc(-c4ccccc4CN4CC[C@@H](O)C4)cc2)CC3)cc1		
0.31 nM	1800 nM	> 3000 nM			COc1ccc(-n2nc(N(C)C)c3c2C(=O)N(c2ccc(-c4ccccc4CN4CC[C@@H](O)C4)cc2)CC3)cc1		
0.25 nM	1900 nM	> 3000 nM			COc1ccc(-n2nc(Cn3cncn3)c3c2C(=O)N(c2ccc(-c4ccccc4CN4CC[C@@H](O)C4)cc2)CC3)cc1		
9.6 nM	4600 nM	> 3000 nM			COc1ccc(-n2nc(NC(=O)OC(C)(C)C)c3c2C(=O)N(c2ccc(-c4ccccc4CN4CC[C@@H](O)C4)cc2)CC3)cc1		
1.1 nM	1000 nM	> 3000 nM			COc1ccc(-n2nc(Cn3ncnn3)c3c2C(=O)N(c2ccc(-c4ccccc4CN4CC[C@@H](O)C4)cc2)CC3)cc1		
0.47 nM	3300 nM				COc1ccc(-n2nc(C(F)(F)F)c3c2C(=O)N(c2ccc(N4CCCCCC4=O)cc2)CC3)cc1		
	> 6300 nM				COc1ccc(-n2nc(C(F)(F)F)c3c2C(=O)N(c2ccc(N)cc2)CC3)cc1		
4.8 nM	7000 nM	> 3000 nM			CNC(=O)c1nn(-c2ccc(OC)cc2)c2c1CCN(c1ccc(-c3ccccc3CN3CC[C@@H](O)C3)cc1)C2=O		
0.25 nM	180 nM	> 3000 nM			COc1ccc(-n2nc(S(C)(=O)=O)c3c2C(=O)N(c2ccc(-c4ccccc4CN4CC[C@@H](O)C4)cc2)CC3)cc1		
2.1 nM	3900 nM				COc1ccc(-n2nc(C(F)(F)F)c3c2C(=O)N(c2ccc(N4CCCCC4)cc2)CC3)cc1		
0.67 nM	12000 nM	> 3000 nM	4.9 L/kg	2.8 h	COc1ccc(-n2nc(Cn3ccnn3)c3c2C(=O)N(c2ccc(-c4ccccc4CN4CC[C@@H](O)C4)cc2)CC3)cc1	41.2 mL/min/kg	bioavailability [7]: 24%; Papp [8]: 1.6 ×10⁻⁶ cm/s
3.9 nM	980 nM	> 3000 nM			CCOC(=O)c1nn(-c2ccc(OC)cc2)c2c1CCN(c1ccc(-c3ccccc3CN3CC[C@@H](O)C3)cc1)C2=O		
0.18 nM	330 nM	> 3000 nM			COc1ccc(-n2nc(C(F)(F)F)c3c2C(=O)N(c2ccc(-c4ccccc4CN4CC[C@@H](O)C4)cc2)CC3)cc1		

Ki (Coagulation factor X [1])	Ki (Prothrombin)	Ki (Trypsin)	Vd [3]	half-life [4]	SMILES	clearance [2]	other results
610 nM	> 6300 nM				CNc1ccc(N2CCc3c(C(F)(F)F)nn(-c4ccc(OC)cc4)c3C2=O)cc1		
6 nM	> 13400 nM				COc1ccc(-n2nc(C(F)(F)F)c3c2C(=O)N(c2ccc(N(C)C)cc2)CC3)cc1		
6.7 nM	9400 nM	> 3000 nM			COc1ccc(-n2nc(N)c3c2C(=O)N(c2ccc(-c4ccccc4CN4CC[C@@H](O)C4)cc2)CC3)cc1		
0.23 nM	4400 nM				COc1ccc(-n2nc(C(F)(F)F)c3c2C(=O)N(c2ccc(N4CCCCC4=O)cc2)CC3)cc1		
7.6 nM	> 20000 nM	> 3000 nM			COc1ccc(-n2nc(C(=O)O)c3c2C(=O)N(c2ccc(-c4ccccc4CN4CC[C@@H](O)C4)cc2)CC3)cc1		
180 nM	> 6300 nM				COc1ccc(-n2nc(C(F)(F)F)c3c2C(=O)N(c2ccc(NC(C)=O)cc2)CC3)cc1		
0.61 nM	2520 nM		1.7 L/kg	0.7 h	COc1ccc(-n2nc(C(N)=O)c3c2C(=O)N(c2ccc(N(C)C(C)=O)cc2)CC3)cc1	46.7 mL/min/kg	bioavailability [7]: 56%; Papp [8]: 2.5 ×10⁻⁶ cm/s; Ki (Coagulation factor X [10]): 2.6 nM
1.7 nM	11000 nM	> 3000 nM			COc1ccc(-n2nc(C(=O)N(C)C)c3c2C(=O)N(c2ccc(-c4ccccc4CN4CC[C@@H](O)C4)cc2)CC3)cc1		
			3.4 L/kg	5.3 h	CN(C)Cc1nccn1-c1ccc(NC(=O)c2cc(C(F)(F)F)nn2-c2ccc3onc(N)c3c2)c(F)c1 [RAZAXABAN]		F (Canis familiaris): 84%; half-life [5]: 0.633 h; fraction unbound [6]: 0.09
0.85 nM	970 nM	> 3000 nM	3.7 L/kg	1.8 h	COc1ccc(-n2nc(Cn3cnnn3)c3c2C(=O)N(c2ccc(-c4ccccc4CN4CC[C@@H](O)C4)cc2)CC3)cc1	43 mL/min/kg	bioavailability [7]: 7%; Papp [8]: 0.9 ×10⁻⁶ cm/s
0.36 nM			1.09 L/kg	1.8 h	COc1ccc(-n2nc(C(N)=O)c3c2C(=O)N(c2ccc(-c4ccccc4CN(CCO)CCO)cc2)CC3)cc1	8.33 mL/min/kg	bioavailability [7]: 15%; Papp [8]: 0.9 ×10⁻⁶ cm/s
2 nM	950 nM	> 3000 nM			COc1ccc(-n2nc(N(C)C(=O)OC(C)(C)C)c3c2C(=O)N(c2ccc(-c4ccccc4CN4CC[C@@H](O)C4)cc2)CC3)cc1		
0.08 nM			6.5 L/kg	3.7 h	CCN(CC)Cc1ccccc1-c1ccc(N2CCc3c(C(N)=O)nn(-c4ccc(OC)cc4)c3C2=O)cc1	40 mL/min/kg	bioavailability [7]: 20%; Papp [8]: 2.3 ×10⁻⁶ cm/s
1.7 nM	4800 nM	> 3000 nM			CNc1nn(-c2ccc(OC)cc2)c2c1CCN(c1ccc(-c3ccccc3CN3CC[C@@H](O)C3)cc1)C2=O		
0.97 nM					COc1ccc(-n2nc(C(N)=O)c3c2C(=O)N(c2ccc(-c4ccccc4CN)cc2)CC3)cc1		Papp [8]: 1.2 ×10⁻⁶ cm/s
0.3 nM			5.6 L/kg	3.5 h	COc1ccc(-n2nc(C(N)=O)c3c2C(=O)N(c2ccc(-c4ccccc4CN4CCCC4)cc2)CC3)cc1	25 mL/min/kg	bioavailability [7]: 53%; Papp [8]: 3.5 ×10⁻⁶ cm/s

SMILES	Ki (Coagulation factor X [1])	Ki (Prothrombin)	Ki (Trypsin)	Vd [3]	half-life [4]	clearance [2]	other results
Nc1noc2ccc(-n3nc(C(F)(F)F)c4c3C(=O)N(c3ccc(-c5ccccc5CN5CC[C@@H](O)C5)cc3)CC4)cc12				1.6 L/kg	5.1 h	5.83 mL/min/kg	IC50 (Oryctolagus cuniculus): 140 nM; half-life [5]: 0.7 h; fraction unbound [6]: 0.03
COc1ccc(-n2nc(C(N)=O)c3c2C(=O)N(c2ccc(-c4ccccc4CN4CC[C@@H](O)C4)cc2)CC3)cc1	0.07 nM	140 nM	> 3000 nM	1.6 L/kg	5.6 h	5.33 mL/min/kg	bioavailability [7]: 100%; Papp [8]: 2.3 ×10⁻⁶ cm/s; IC50 (Oryctolagus cuniculus): 120 nM
COc1ccc(-n2nc(C(N)=O)c3c2C(=O)N(c2ccc(-c4ccccc4CN4CCC(O)CC4)cc2)CC3)cc1	0.29 nM			0.99 L/kg	4.3 h	1.67 mL/min/kg	bioavailability [7]: 55%; Papp [8]: 4.9 ×10⁻⁶ cm/s; IC50 (Oryctolagus cuniculus): 180 nM
COc1ccc(-n2nc(C(N)=O)c3c2C(=O)N(c2ccc(N4CCCCC4=O)cc2)CC3)cc1 [APIXABAN]				0.2 L/kg	5.8 h	0.333 mL/min/kg	bioavailability [7]: 58%; IC50 (Oryctolagus cuniculus): 329 nM; solubility [9]: 50 µg/mL (≈ 109 µM); Ki (Coagulation factor X [10]): 0.17 nM
CNCc1ccccc1-c1ccc(N2CCc3c(C(N)=O)nn(-c4ccc(OC)cc4)c3C2=O)cc1	0.14 nM			7.4 L/kg	7.3 h	21.7 mL/min/kg	bioavailability [7]: 56%; Papp [8]: 1.7 ×10⁻⁶ cm/s; IC50 (Oryctolagus cuniculus): 445 nM; half-life [5]: > 1.67 h
COc1ccc(-n2nc(C(N)=O)c3c2C(=O)N(c2ccc(-c4ccccc4CN(C)C)cc2)CC3)cc1	0.24 nM			6.1 L/kg	3.6 h	33.3 mL/min/kg	bioavailability [7]: 56%; Papp [8]: 2.3 ×10⁻⁶ cm/s; IC50 (Oryctolagus cuniculus): 175 nM
